≈ marks a conversion by molar mass, not a printed value. Calls of active or inactive are those of the source. Where only a bound is given, the exact number is not on record here.

Data set [1] in a line: Kinetic solubility by quantitative nitrogen detection assay. Type of data set: physicochemical. The essentials: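 Kinetic solubility was determined by quantitative nitrogen detection in three separate experiments.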
Data set [2] concerns the target Pyruvate kinase PKLR (Homo sapiens) (UniProt P30613). In words: Activation of PKL assessed as pyruvate formation by fluorescent pyruvate kinase-lactate dehydrogenase coupled assay relative to control. Set-up: concentration or dose not given beside the values.
For data set [3], the target named is T1, Pyruvate kinase PKM (Homo sapiens, UniProt P14618). Put plainly: Activation of PKM1 assessed as pyruvate formation by fluorescent pyruvate kinase-lactate dehydrogenase coupled assay.
Target sequence in this assay (P14618 2-531 limits assumed): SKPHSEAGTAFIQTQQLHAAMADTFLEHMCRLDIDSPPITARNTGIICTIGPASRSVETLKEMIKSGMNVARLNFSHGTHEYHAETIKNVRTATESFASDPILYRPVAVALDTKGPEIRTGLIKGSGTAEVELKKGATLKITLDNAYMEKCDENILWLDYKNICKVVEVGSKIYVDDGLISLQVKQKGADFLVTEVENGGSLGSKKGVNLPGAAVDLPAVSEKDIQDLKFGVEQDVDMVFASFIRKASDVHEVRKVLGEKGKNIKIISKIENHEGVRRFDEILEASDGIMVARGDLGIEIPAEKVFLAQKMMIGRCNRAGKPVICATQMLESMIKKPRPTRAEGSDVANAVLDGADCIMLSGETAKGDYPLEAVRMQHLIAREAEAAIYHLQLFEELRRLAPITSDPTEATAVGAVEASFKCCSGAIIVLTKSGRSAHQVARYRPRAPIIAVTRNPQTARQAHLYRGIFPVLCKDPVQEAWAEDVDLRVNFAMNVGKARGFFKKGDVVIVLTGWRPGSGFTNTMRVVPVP
Data set [4] deals with Pyruvate kinase PKLR (Homo sapiens) (UniProt P30613). Put plainly: Activation of PKR assessed as pyruvate formation by fluorescent pyruvate kinase-lactate dehydrogenase coupled assay relative to control. The arrangement: concentration or dose not given beside the values.
The target is the same in data set [5]. Put plainly: Activation of PKL assessed as ATP product formation by luminescent pyruvate kinase-luciferase coupled assay relative to control. The arrangement: concentration or dose not given beside the values. The essentials: (§1)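 Luciferase-coupled ATP production assay run as for PKM2: imidazole pH 7.2 buffer with KCl, MgCl2, Tween 20 and BSA, 0.1 mM ADP, 0.5 mM PEP, 1 h at r.t., Kinase-Glo luminescence. Enzyme final concentrations were PKM1 1 nM, PKL 0.1 nM, PKR 0.1 nM. % activation normalized to DMSO (neutral) and no-enzyme controls.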

Data set [6] concerns the target T1, Pyruvate kinase PKM. In words: Activation of PKM2 assessed as ATP product formation at 57 uM by luminescent pyruvate kinase-luciferase coupled assay relative to fructose-1,6-bis-phosphate. The essentials:
(§2)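 Recombinant human PKM2 (0.1 nM final) in 50 mM imidazole pH 7.2, 50 mM KCl, 7 mM MgCl2, 0.01% Tween 20, 0.05% BSA; 0.1 mM ADP, 0.5 mM PEP; 1 h at r.t., then Kinase-Glo luciferase read of ATP formed. Activation % = (c−n)/(n−i)×100 against DMSO and no-enzyme controls; 100% ≈ 2-fold over basal signal. Max response taken at 57 μM; three separate experiments.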
Target sequence in this assay (P14618 2-531 limits assumed): as above

Data set [7] concerns the target T1, Pyruvate kinase PKM. Put plainly: Activation of PKM1 assessed as ATP product formation by luminescent pyruvate kinase-luciferase coupled assay. The essentials: as §1
Target sequence in this assay (P14618 2-531 limits assumed): as above
In data set [8] the target is Pyruvate kinase PKLR (Homo sapiens) (UniProt P30613). Put plainly: Activation of PKR assessed as ATP product formation by luminescent pyruvate kinase-luciferase coupled assay relative to control. Set-up: concentration or dose not given beside the values. The essentials:
as §1

Data set [9] addresses T1, Pyruvate kinase PKM. In words: Activation of PKM2 assessed as ATP product formation by luminescent pyruvate kinase-luciferase coupled assay. The conditions noted are these: read-out: AC50. The essentials: as §2
Target sequence in this assay (P14618 whole entry): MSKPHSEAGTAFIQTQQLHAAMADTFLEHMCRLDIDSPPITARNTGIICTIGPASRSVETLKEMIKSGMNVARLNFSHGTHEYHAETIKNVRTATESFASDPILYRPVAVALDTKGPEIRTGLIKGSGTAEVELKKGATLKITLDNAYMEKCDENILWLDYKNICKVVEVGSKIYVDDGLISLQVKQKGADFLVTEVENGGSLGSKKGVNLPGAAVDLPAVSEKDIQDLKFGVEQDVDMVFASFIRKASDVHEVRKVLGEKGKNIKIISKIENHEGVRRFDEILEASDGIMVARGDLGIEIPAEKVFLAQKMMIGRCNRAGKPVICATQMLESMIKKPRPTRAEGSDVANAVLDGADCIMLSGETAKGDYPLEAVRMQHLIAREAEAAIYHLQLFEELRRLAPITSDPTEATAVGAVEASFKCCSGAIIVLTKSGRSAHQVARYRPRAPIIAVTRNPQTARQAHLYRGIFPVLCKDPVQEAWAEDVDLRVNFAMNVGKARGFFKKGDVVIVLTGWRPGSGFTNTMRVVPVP
In data set [10] the target is T1, Pyruvate kinase PKM. Put plainly: Activation of PKM2 in presence of excess of phosphoenolpyruvate level.
Target sequence in this assay (P14618 2-531 limits assumed): as the sequence (P14618 2-531 limits assumed) above
In data set [11] the target is T1, Pyruvate kinase PKM. In words: Activation of PKM2 assessed as pyruvate formation by fluorescent pyruvate kinase-lactate dehydrogenase coupled assay. The essentials:
(§3)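 Kinetic PK–LDH coupled read: 10 nM hPK-M2 with 1 μM LDH in 50 mM Tris-Cl pH 8.0, 200 mM KCl, 15 mM MgCl2, 0.1 mM PEP, 4.0 mM ADP, 0.2 mM NADH. NADH fluorescence decrease was read at 30 s intervals over 3–6 min.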
Target sequence in this assay (P14618 whole entry): as the sequence (P14618 whole entry) above

Data set [12] addresses T1, Pyruvate kinase PKM. Put plainly: Activation of PKM2 assessed as effect on Km for ADP relative to untreated control. The essentials:
(§4)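 Steady-state kinetics were measured by the PK–LDH coupled assay at about 22 °C with 10 nM PKM2, 200 mM KCl and 15 mM MgCl2. One substrate (PEP or ADP) was varied with the other held at 4.0 mM, with or without activator. Fluorescence was converted to pmol NADH by a standard curve; initial rates (pmol/min) were fit for KM.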
Target sequence in this assay (P14618 2-531 limits assumed): as the sequence (P14618 2-531 limits assumed) above

For data set [13], the target named is T1, Pyruvate kinase PKM. Put plainly: Activation of PKM2 assessed as pyruvate formation by fluorescent pyruvate kinase-lactate dehydrogenase coupled assay relative to fructose-1,6-bis-phosphate. The essentials: as §3
Target sequence in this assay (P14618 2-531 limits assumed): as above
Data set [14] concerns the target T1, Pyruvate kinase PKM. In words: Activation of PKM2 assessed as reduction of Km for phosphoenolpyruvate relative to untreated control. The essentials:
as §4

Chain of Pyruvate kinase PKLR (Homo sapiens) (P30613 whole entry, looked up): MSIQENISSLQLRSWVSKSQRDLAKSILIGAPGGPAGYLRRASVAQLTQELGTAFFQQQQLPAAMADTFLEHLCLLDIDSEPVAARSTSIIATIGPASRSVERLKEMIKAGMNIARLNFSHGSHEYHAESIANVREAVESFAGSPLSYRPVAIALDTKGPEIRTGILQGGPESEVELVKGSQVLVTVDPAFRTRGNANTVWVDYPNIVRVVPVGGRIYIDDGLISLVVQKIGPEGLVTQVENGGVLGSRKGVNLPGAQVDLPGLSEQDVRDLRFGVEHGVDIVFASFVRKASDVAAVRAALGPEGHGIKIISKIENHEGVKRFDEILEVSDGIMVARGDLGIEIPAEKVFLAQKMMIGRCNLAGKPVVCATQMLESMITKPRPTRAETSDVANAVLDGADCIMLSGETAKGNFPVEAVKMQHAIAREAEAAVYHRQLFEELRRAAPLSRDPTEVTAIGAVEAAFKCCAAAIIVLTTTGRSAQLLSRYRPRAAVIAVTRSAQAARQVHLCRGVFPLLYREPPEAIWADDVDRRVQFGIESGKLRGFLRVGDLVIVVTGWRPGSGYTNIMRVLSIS

For the compound `O=S(=O)(c1ccc2c(c1)OCCO2)N1CCCN(S(=O)(=O)c2c(F)cccc2F)CC1`, the kinetic solubility (commonly solubility judged after dilution from a stock solution rather than from solid) in data set [1] is 5.6 µM (≈ 2.66 µg/mL). For the same compound, the Activity in [2] was less than 30%; in data set [4] it was less than 30%; in data set [5], less than 30%; on Pyruvate kinase PKM [6], 120%; in [8], less than 30%. Further, the result at Pyruvate kinase PKM [3] and on Pyruvate kinase PKM [7] was inactive.
As to `Nc1cccc(S(=O)(=O)N2CCN(S(=O)(=O)c3ccc4c(c3)OCCO4)CC2)c1`, at Pyruvate kinase PKM [9], the half-maximal activity concentration (AC50) – broadly, the concentration giving half of the maximal activity seen – stood at 43 nM. The same compound showed a kinetic solubility in data set [1] of 7.3 µM (≈ 3.21 µg/mL). In addition, the Activity in [2] is less than 30%; in [4], less than 30%; in data set [5] it was less than 30%; at Pyruvate kinase PKM [6], 83.7%; in data set [8], less than 30%. Also, the result on Pyruvate kinase PKM [3] and at Pyruvate kinase PKM [7] was inactive.
`O=S(=O)(c1ccc2c(c1)OCCO2)N1CCN(S(=O)(=O)c2c(F)cccc2F)CC1` had a solubility (kinetic) in data set [1] of less than 1.1 µM. Moreover, the Activity in [2] is less than 30%; in data set [4], less than 30%; in data set [5], less than 30%; on Pyruvate kinase PKM [6] it was 94.4%; in [8], less than 30%. In addition, the result at Pyruvate kinase PKM [3] and on Pyruvate kinase PKM [7] was inactive.
With `Nc1cccc(S(=O)(=O)N2CCN(S(=O)(=O)c3c(F)cccc3F)CC2)c1`, the concentration at half-maximal activity (AC50) at Pyruvate kinase PKM [9] turned out to be 99 nM. This compound also gave a solubility (kinetic) in data set [1] of 5.7 µM (≈ 2.38 µg/mL). In addition, the Activity in data set [2] was less than 30%; in [4] it was less than 30%; in data set [5], less than 30%; on Pyruvate kinase PKM [6], 84.4%; in data set [8] it was less than 30%. In addition, the outcome at Pyruvate kinase PKM [3] and on Pyruvate kinase PKM [7] was inactive.
Take `O=P(O)(O)OC[C@H]1O[C@@](O)(COP(=O)(O)O)[C@@H](O)[C@@H]1O`: on Pyruvate kinase PKM [10], the result was inactive.
Regarding `COc1ccc(S(=O)(=O)N2CCN(S(=O)(=O)c3ccc4c(c3)OCCO4)CC2)cc1`, the AC50 at Pyruvate kinase PKM [11] was determined as 750 nM. In addition, the result at Pyruvate kinase PKM [10], at Pyruvate kinase PKM [3], on Pyruvate kinase PKM [12] and at Pyruvate kinase PKM [7] was inactive. The Activity in data set [2] was less than 30%; in data set [4], less than 30%; in [5], less than 30%; at Pyruvate kinase PKM [6], 92.2%; on Pyruvate kinase PKM [13], 150%; in data set [8] it was less than 30%. The fold change (FC) on Pyruvate kinase PKM [14] is 10.
With `Nc1cccc(S(=O)(=O)N2CCCN(S(=O)(=O)c3ccc4c(c3)OCCO4)CC2)c1`, the solubility (kinetic) in data set [1] worked out at 51.2 µM (≈ 23.2 µg/mL). The Activity was less than 30% in data set [2]; less than 30% in [4]; less than 30% in data set [5]; 81.7% on Pyruvate kinase PKM [6]; less than 30% in data set [8]. The result at Pyruvate kinase PKM [3] and on Pyruvate kinase PKM [7] was inactive.
With `COc1cc(F)c(S(=O)(=O)N2CCN(S(=O)(=O)c3cccc(N)c3)CC2)c(F)c1`, the AC50 at Pyruvate kinase PKM [9] worked out at 26 nM. This compound showed a kinetic solubility in data set [1] of less than 0.7 µM. For the same compound, the Activity is less than 30% in [2]; less than 30% in [4]; less than 30% in [5]; 90.5% at Pyruvate kinase PKM [6]; less than 30% in [8]. Also, the outcome on Pyruvate kinase PKM [3] and on Pyruvate kinase PKM [7] was inactive.
On to `COc1cc(F)c(S(=O)(=O)N2CCCN(S(=O)(=O)c3cccc(N)c3)CC2)c(F)c1`, for which the AC50 on Pyruvate kinase PKM [9] turned out to be 223 nM. Besides, in [1], the kinetic solubility came to 26.3 µM (≈ 12.1 µg/mL). Further, the Activity in [2] is less than 30%; in data set [4], less than 30%; in [5] it was less than 30%; on Pyruvate kinase PKM [6], 92.5%; in data set [8], less than 30%. In addition, the result on Pyruvate kinase PKM [3] and at Pyruvate kinase PKM [7] was inactive.
